Experimental data: ChEMBL document CHEMBL1134845, “Syntheses and biological activities of a novel group of steroidal derived inhibitors for human Cdc25A protein phosphatase” (J Med Chem, 2001)

How the values were obtained:
HT-29 = assay: Growth inhibitory activity was determined against HT-29 cancer cell line colon cancer; assay type: functional, Homo sapiens; settings: Homo sapiens, HT-29
Procedure, shortened: (§1)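 NCI 60 human tumour cell line screen run at the National Cancer Institute. Cell growth and viability read with the protein stain sulforhodamine B, which binds basic amino acids of cells left attached after washing. […] MG MID is the mean GI50 calculated over all panels.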

PC-3 = assay: Growth inhibitory activity was determined against PC-3 cancer cell line of Prostate cancer; assay type: functional; settings: Homo sapiens; procedure, shortened: as §1
BT-549 (Homo sapiens) = assay: Growth inhibitory activity was determined against BT-549 cancer cell line of Breast cancer; settings: Homo sapiens, BT-549
SF-539 = assay: Growth inhibitory activity was determined against SF-539 cancer cell line of CNS cancer; assay type: functional; settings: Homo sapiens; procedure, shortened: as §1
SF-268 = assay: Growth inhibitory activity was determined against SF-268 cancer cell line of CNS cancer; assay type: functional; settings: Homo sapiens; procedure, shortened: as §1
UO-31 = assay: Growth inhibitory activity was determined against UO-31 cancer cell line of renal cancer; assay type: functional; settings: Homo sapiens; procedure, shortened: as §1
OVCAR-3 [1] = assay: Growth inhibitory activity was determined against OVCAR-3 cancer cell lines of Ovarian cancer; assay type: functional; settings: Homo sapiens; procedure, shortened: as §1
LOX IMVI = assay: Growth inhibitory activity was determined against LOX IMVI cancer cell line of melanoma; assay type: functional, Homo sapiens; settings: Homo sapiens, LOX IMVI; procedure, shortened: as §1
SN12C = assay: Growth inhibitory activity was determined against SN12C cancer cell line of renal cancer; assay type: functional; settings: Homo sapiens; procedure, shortened: as §1
NCI/ADR-RES = assay: Growth inhibitory activity was determined against NCI/ADR-RES cancer cell line of Breast cancer; assay type: functional, Homo sapiens; settings: Homo sapiens, NCI/ADR-RES; procedure, shortened: as §1
786-0 = assay: Growth inhibitory activity was determined against 786-0 cancer cell line of renal cancer; assay type: functional; settings: Homo sapiens; procedure, shortened: as §1
A549 = assay: Growth inhibitory activity was determined against A549/ATCC cancer cell line of non-small cell lung cancer; assay type: functional, Homo sapiens; settings: Homo sapiens, A549; procedure, shortened: as §1
SK-MEL-5 = assay: Growth inhibitory activity was determined against SK-MEL-5 cancer cell line of melanoma; assay type: functional, Homo sapiens; settings: Homo sapiens, SK-MEL-5; procedure, shortened: as §1
OVCAR-8 [2] = assay: Growth inhibitory activity was determined against OVCAR-8 cancer cell lines of Ovarian cancer; assay type: functional; settings: Homo sapiens; procedure, shortened: as §1
NCI-H23 = assay: Growth inhibitory activity was determined against NCI-H23 cancer cell line of non-small cell lung cancer; assay type: functional, Homo sapiens; settings: Homo sapiens, NCI-H23; procedure, shortened: as §1
NCI-H522 = assay: Growth inhibitory activity was determined against NCI-H522 cancer cell line of non-small cell lung cancer; assay type: functional; settings: Homo sapiens; procedure, shortened: as §1
U-251 = assay: Growth inhibitory activity was determined against U-251 cancer cell line of CNS cancer; assay type: functional; settings: Homo sapiens; procedure, shortened: as §1
HCC 2998 = assay: Growth inhibitory activity was determined against HCC2998 cancer cell line colon cancer; assay type: functional, Homo sapiens; settings: Homo sapiens, HCC 2998; procedure, shortened: as §1
COLO 205 = assay: Growth inhibitory activity was determined against COLO 205 cancer cell line colon cancer; assay type: functional, Homo sapiens; settings: Homo sapiens, COLO 205; procedure, shortened: as §1
T47D = assay: Growth inhibitory activity was determined against T-47D cancer cell line of Breast cancer; assay type: functional, Homo sapiens; settings: Homo sapiens, T47D; procedure, shortened: as §1
OVCAR-8 [3] = assay: Growth inhibitory activity was determined against OVCAR-8 cancer cell line of Ovarian cancer; assay type: functional; settings: Homo sapiens; procedure, shortened: as §1
[4] = biological target: T1, M-phase inducer phosphatase 1 (Homo sapiens) (UniProt P30304); assay: Inhibitory activity tested against cell division cycle 25A (assay using fluorescein diphosphate (FDP) as substrate)
T1 sequence (whole entry): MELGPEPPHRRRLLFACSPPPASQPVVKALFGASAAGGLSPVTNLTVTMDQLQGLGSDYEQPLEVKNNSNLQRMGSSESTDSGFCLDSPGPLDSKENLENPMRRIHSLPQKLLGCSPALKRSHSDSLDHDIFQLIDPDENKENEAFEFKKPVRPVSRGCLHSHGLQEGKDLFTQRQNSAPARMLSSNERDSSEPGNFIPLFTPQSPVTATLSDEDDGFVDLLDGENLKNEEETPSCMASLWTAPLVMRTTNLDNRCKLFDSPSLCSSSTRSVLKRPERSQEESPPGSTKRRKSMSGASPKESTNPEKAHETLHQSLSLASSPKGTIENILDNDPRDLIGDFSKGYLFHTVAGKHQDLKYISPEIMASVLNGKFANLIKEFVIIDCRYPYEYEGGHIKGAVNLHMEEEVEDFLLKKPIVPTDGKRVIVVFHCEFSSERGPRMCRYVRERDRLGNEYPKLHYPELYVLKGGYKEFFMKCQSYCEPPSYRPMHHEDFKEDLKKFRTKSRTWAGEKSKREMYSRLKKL
Procedure, shortened: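 Recombinant human GST-Cdc25A fusion protein, each batch calibrated so that FDP was dephosphorylated linearly over 20 min. Fluorescein diphosphate was the substrate. Reactions ran 15 min at 25 °C in the dark and were stopped with sodium orthovanadate. Fluorescein monophosphate was read at 485 nm excitation and 530 nm emission. IC50 came from at least two independent runs, each in triplicate.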

[5] = biological target: Receptor-type tyrosine-protein phosphatase C, CD45 (Homo sapiens) (UniProt P08575); assay: Inhibitory activity tested against human CD45 receptor-type tyrosine-protein phosphatase C
[6] = biological target: T1, M-phase inducer phosphatase 1 (Homo sapiens); assay: Inhibitory activity tested against cell division cycle 25A (assay using p-nitro phenyl phosphate (pNPP) as substrate)
OVCAR-3 [7] = assay: Growth inhibitory activity was determined against OVCAR-3 cancer cell line of Ovarian cancer; assay type: functional; settings: Homo sapiens; procedure, shortened: as §1
[8] = substrate: C=C(CCCCC#N)[C@H]1CC[C@]2(C)[C@@H]([C@H](C)CCCC(C)C)CC[C@H]2[C@@H]1CC(=O)O
[9] = substrate: C=C(CCCCC#N)[C@H]1CC[C@]2(C)[C@@H]([C@H](C)CCCC(C)C)CC[C@H]2[C@@H]1CC(=O)O; remark: listed apart in the source
[10] = substrate: C=C(CCCCC#N)[C@H]1CC[C@]2(C)[C@@H]([C@H](C)CCCC(C)C)CC[C@H]2[C@@H]1CC(=O)O; settings: 2.5 uM
[11] = substrate: C=C(CCCCC#N)[C@H]1CC[C@]2(C)[C@@H]([C@H](C)CCCC(C)C)CC[C@H]2[C@@H]1CC(=O)O; settings: 5 uM
[12] = substrate: C=C(CCCCC#N)[C@H]1CC[C@]2(C)[C@@H]([C@H](C)CCCC(C)C)CC[C@H]2[C@@H]1CC(=O)O; remark: listed apart in the source
[13] = substrate: C=C(CCCCC#N)[C@H]1CC[C@]2(C)[C@@H]([C@H](C)CCCC(C)C)CC[C@H]2[C@@H]1CC(=O)O; remark: listed apart in the source
[14] = substrate: C=C(CCCCC#N)[C@H]1CC[C@]2(C)[C@@H]([C@H](C)CCCC(C)C)CC[C@H]2[C@@H]1CC(=O)O; settings: 0.625 uM
[15] = substrate: C=C(CCCCC#N)[C@H]1CC[C@]2(C)[C@@H]([C@H](C)CCCC(C)C)CC[C@H]2[C@@H]1CC(=O)O; settings: 1.25 uM

Receptor-type tyrosine-protein phosphatase C, CD45 (Homo sapiens), sequence (P08575 whole entry, looked up): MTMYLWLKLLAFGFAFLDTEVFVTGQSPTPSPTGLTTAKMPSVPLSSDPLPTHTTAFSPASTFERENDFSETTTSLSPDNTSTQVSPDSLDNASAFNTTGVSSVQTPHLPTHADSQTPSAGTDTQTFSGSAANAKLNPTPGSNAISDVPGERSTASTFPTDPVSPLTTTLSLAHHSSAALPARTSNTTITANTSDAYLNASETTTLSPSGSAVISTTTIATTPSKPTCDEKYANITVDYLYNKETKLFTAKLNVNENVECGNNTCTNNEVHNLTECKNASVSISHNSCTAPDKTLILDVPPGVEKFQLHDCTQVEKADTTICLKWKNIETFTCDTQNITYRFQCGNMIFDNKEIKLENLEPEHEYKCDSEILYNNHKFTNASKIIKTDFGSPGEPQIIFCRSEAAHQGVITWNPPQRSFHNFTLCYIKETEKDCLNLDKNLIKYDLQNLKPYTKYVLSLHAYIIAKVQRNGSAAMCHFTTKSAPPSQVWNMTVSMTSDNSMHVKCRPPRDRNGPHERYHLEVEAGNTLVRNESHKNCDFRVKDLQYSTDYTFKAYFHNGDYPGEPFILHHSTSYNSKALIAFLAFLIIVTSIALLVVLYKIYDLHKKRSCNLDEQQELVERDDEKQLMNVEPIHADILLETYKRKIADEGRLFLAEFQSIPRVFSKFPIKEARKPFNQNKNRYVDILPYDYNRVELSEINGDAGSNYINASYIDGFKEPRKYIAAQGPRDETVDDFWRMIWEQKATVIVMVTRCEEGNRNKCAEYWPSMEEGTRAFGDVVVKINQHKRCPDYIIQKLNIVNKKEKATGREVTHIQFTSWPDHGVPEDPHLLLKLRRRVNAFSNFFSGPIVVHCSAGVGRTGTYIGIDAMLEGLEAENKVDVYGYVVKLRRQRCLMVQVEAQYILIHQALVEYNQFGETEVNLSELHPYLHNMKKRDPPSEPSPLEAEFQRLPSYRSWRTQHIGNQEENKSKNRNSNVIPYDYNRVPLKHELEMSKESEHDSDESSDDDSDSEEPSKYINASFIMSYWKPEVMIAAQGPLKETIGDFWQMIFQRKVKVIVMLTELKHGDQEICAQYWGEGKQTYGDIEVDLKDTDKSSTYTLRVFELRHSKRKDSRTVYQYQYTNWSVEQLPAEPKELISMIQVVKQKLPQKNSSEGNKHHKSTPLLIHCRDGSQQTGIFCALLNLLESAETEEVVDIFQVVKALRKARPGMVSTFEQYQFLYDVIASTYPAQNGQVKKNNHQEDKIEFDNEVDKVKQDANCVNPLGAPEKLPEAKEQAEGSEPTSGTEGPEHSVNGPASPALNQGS

Molecule: CC(C)CCCC(C)[C@H]1CC[C@H]2[C@H](CC(=O)O)[C@@H]([C@@]3(C)CC[C@@H](CC#N)O3)CC[C@]12C (some centres undefined)
- GI50 (HT-29): 5.52 µM
- GI50 (PC-3): 7.77 µM
- GI50 (BT-549 (Homo sapiens)): 5.05 µM
- GI50 (SF-539): 19.5 µM
- GI50 (SF-268): 2.86 µM
- GI50 (UO-31): 15.3 µM
- GI50 (OVCAR-3 [1]): 5.66 µM
- GI50 (LOX IMVI): 6.23 µM
- GI50 (SN12C): 5.4 µM
- GI50 (NCI/ADR-RES): 5.44 µM
- GI50 (786-0): 9.23 µM
- GI50 (A549): 8.25 µM
- GI50 (SK-MEL-5): 10.8 µM
- GI50 (OVCAR-8 [2]): 4.76 µM
- GI50 (NCI-H23): 5.75 µM
- GI50 (NCI-H522): 0.94 µM
- GI50 (U-251): 6.01 µM
- GI50 (HCC 2998): 5.1 µM
- GI50 (COLO 205): 5.26 µM
- GI50 (T47D): 8.41 µM

Molecule: C=C(CCCCC#N)[C@H]1CC[C@]2(C)[C@@H]([C@H](C)CCCC(C)C)CC[C@H]2[C@@H]1CC(=O)O
- GI50 (HT-29): 7.77 µM
- GI50 (PC-3): 7.36 µM
- GI50 (OVCAR-8 [3]): 4.78 µM
- GI50 (BT-549 (Homo sapiens)): 5.62 µM
- GI50 (SF-539): 4.5 µM
- GI50 (UO-31): 9.41 µM
- IC50 [4]: 2.2 µM
- GI50 (LOX IMVI): 4.92 µM
- GI50 (SN12C): 6.9 µM
- GI50 (NCI/ADR-RES): 5.66 µM
- GI50 (786-0): 11.5 µM
- GI50 (A549): 5.21 µM
- GI50 (SK-MEL-5): 5.98 µM
- IC50 [5]: 12.2 µM
- GI50 (NCI-H23): 5.12 µM
- IC50 [6]: 8.3 µM
- GI50 (U-251): 6.49 µM
- GI50 (HCC 2998): 6.33 µM
- GI50 (OVCAR-3 [7]): 6.64 µM
- GI50 (COLO 205): 5.1 µM
- GI50 (T47D): 8.39 µM

B1: M-phase inducer phosphatase 1 (Homo sapiens), P30304 (protein)
chain: MELGPEPPHRRRLLFACSPPPASQPVVKALFGASAAGGLSPVTNLTVTMDQLQGLGSDYEQPLEVKNNSNLQRMGSSESTDSGFCLDSPGPLDSKENLENPMRRIHSLPQKLLGCSPALKRSHSDSLDHDIFQLIDPDENKENEAFEFKKPVRPVSRGCLHSHGLQEGKDLFTQRQNSAPARMLSSNERDSSEPGNFIPLFTPQSPVTATLSDEDDGFVDLLDGENLKNEEETPSCMASLWTAPLVMRTTNLDNRCKLFDSPSLCSSSTRSVLKRPERSQEESPPGSTKRRKSMSGASPKESTNPEKAHETLHQSLSLASSPKGTIENILDNDPRDLIGDFSKGYLFHTVAGKHQDLKYISPEIMASVLNGKFANLIKEFVIIDCRYPYEYEGGHIKGAVNLHMEEEVEDFLLKKPIVPTDGKRVIVVFHCEFSSERGPRMCRYVRERDRLGNEYPKLHYPELYVLKGGYKEFFMKCQSYCEPPSYRPMHHEDFKEDLKKFRTKSRTWAGEKSKREMYSRLKKL
- Km [8]: 23.1 µM
- Km [9]: 37.4 µM
- Vmax [10]: 3070
- Vmax [11]: 632
- Km [12]: 33.6 µM
- Km [13]: 32.3 µM
- Vmax [14]: 4610
- Vmax [15]: 4260
